Each block holds one compound with its values, some of them ahead of it. Active and inactive are the calls of the source. No cut-off for these calls is given here.
Key:
[1] = target: Mitogen-activated protein kinase 1 (Homo sapiens) (UniProt P28482); assay: Inhibition of MAPK1 (unknown origin) at 10 uM
[2] = target: Mitogen-activated protein kinase 11 (Homo sapiens) (UniProt Q15759); assay: Inhibition of p38MAPK beta (unknown origin) at 10 uM relative to control
Canis familiaris = assay: AUC (0 to t) in Beagle dog assessed as 4-(4-(4-fluorophenyl)-1-methyl-2-(methylsulfinyl)-1H-imidazol-5-yl)pyridin-2-amine level at 40 mg/kg, po by LC-MS/MS analysis; format: ADME, organism-based, Canis lupus familiaris; settings: in vivo
How it was run: (§1)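 Toxicokinetics from a maximum-tolerated-dose study in four Beagle dogs given 40 mg/kg orally. Plasma levels of both parent and its predominant metabolite were monitored.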

[3] = target: T1, Mitogen-activated protein kinase 14 (Homo sapiens, UniProt Q16539); assay: Inhibition of p38MAPK alpha (unknown origin) at 10 uM relative to control
[4] = target: Casein kinase I isoform delta (Homo sapiens) (UniProt P48730); assay: Inhibition of CK1delta (unknown origin) at 3 uM relative to control
Rattus norvegicus [5] = assay: Toxicity in Sprague-Dawley rat assessed as dyspnea at 2000 mg/kg, po administered via gavage measured on day 1 and 2; format: organism-based; settings: in vivo
Rattus norvegicus [6] = assay: Toxicity in Sprague-Dawley rat assessed as increase in histopathological changes at 150 mg/kg, po administered via gavage for daily 28 days followed by 2 weeks off without dosing; format: organism-based; settings: in vivo
[7] = Half life in cynomolgus monkey at 20 mg/kg, po measured on day 1 and 27 post dose by LC-MS/MS analysis; format: ADME, organism-based, Macaca fascicularis; settings: in vivo
How it was run: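 Cynomolgus monkeys were dosed orally at 6, 12 and 20 mg/kg daily in a 4-week toxicity study. Blood was sampled from 0.5 to 24 h post dose on days 1 and 27. Individual profiles of parent and metabolite gave Tmax, Cmax, T1/2 and AUC0–24.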

[8] = Tmax in mongrel dog at 30 mg/kg, po by LC-MS/MS analysis; format: ADME, organism-based, Canis lupus familiaris; settings: in vivo
[9] = Drug metabolism in cynomolgus monkey liver microsomes assessed as 4-(4-(4-fluorophenyl)-1-methyl-2-(methylsulfinyl)-1H-imidazol-5-yl)pyridin-2-amine formation at 10 to 100 uM; format: ADME, Macaca fascicularis, microsome
How it was run: (§2)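 Test compound incubated at 10, 30 and 100 μM with liver microsomes from rat, Cynomolgus monkey or human, and metabolites monitored.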

[10] = Half life in male Sprague-Dawley rat at 30 mg/kg, po by LC-MS/MS analysis; format: ADME, organism-based; settings: in vivo
Liver = assay: Drug metabolism in rat liver microsomes assessed as 4-(4-(4-fluorophenyl)-1-methyl-2-(methylsulfonyl)-1H-imidazol-5-yl)pyridin-2-amine formation at 10 to 100 uM; format: ADME, microsome; how it was run: as §2
Homo sapiens [11] = species on record: Homo sapiens; assay: Inhibition of cyclinH/MAT1 (unknown origin) at 10 uM relative to control
Rattus norvegicus [12] = assay: In vivo inhibition of P38 MAPKalpha in Lewis rat assessed as decrease in LPS-stimulated TNFalpha level in serum at 10 mg/kg, po pretreated for 1 hrs followed by LPS addition measured after 1.5 hrs post dose; format: functional, organism-based
How it was run: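 Lewis rats, n = 8/group: females dosed orally at 10 mg/kg at −1, −3 or −5 h relative to LPS challenge, plus one male group dosed at −1 h. Male and female vehicle controls were given at −1 h. Serum TNFα was measured after LPS and compared with vehicle.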

[13] = target: T1, Mitogen-activated protein kinase 14; assay: Inhibition of MKK6-mediated p38alpha MAPK (unknown origin) phosphorylation up to 10 uM
Homo sapiens [14] = assay: Toxicity in human assessed as effect on blood pressure at 50 mg, po administered as single dose; format: organism-based; settings: in vivo
Escherichia coli = assay: Genotoxicity in Escherichia coli in absence of S9 fraction by Ames test; format: toxicity
How it was run: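 Bacterial reverse mutation (Ames) test in S. typhimurium and E. coli strains, run with and without S9 mix.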

Mus musculus [15] = assay: Antiarthritic activity in human TNF transgenic mouse model assessed as reduction in cartilage damage at 20 to 50 mg/kg/day, po for 10 weeks; format: functional, organism-based
How it was run: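 Heterozygous human TNF transgenic mice (8 per group) were dosed orally for ten weeks with 20 or 50 mg/kg/day as a methylcellulose suspension, alongside vehicle and infliximab i.p. controls. Joint swelling and grip strength were scored weekly, and hind paws were examined histologically at the end.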

[16] = target: Receptor-interacting serine/threonine-protein kinase 2 (Homo sapiens) (UniProt O43353); assay: Inhibition of RIPK2 (unknown origin) at 10 uM relative to control
[17] = AUC (0 to infinity) in Beagle dog at 40 mg/kg, po by LC-MS/MS analysis; format: ADME, organism-based, Canis lupus familiaris; design: dose 40 mg/kg, time infinity, route oral; settings: in vivo; how it was run: as §1
Homo sapiens [18] = assay: AUC (infinity) in human assessed as 4-(4-(4-fluorophenyl)-1-methyl-2-(methylsulfinyl)-1H-imidazol-5-yl)pyridin-2-amine formation at 20 mg, po administered as single dose; format: ADME, organism-based; design: dose 20 mg, time infinity, route oral; settings: in vivo
How it was run: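 Placebo-controlled, single-blind, randomized, consecutive-dosing study in healthy subjects given single oral doses, with 10 mg also given fasting and fed in a crossover. Plasma parent and active metabolite were measured predose and from 0.25 to 36 h post dose. PK parameters were derived from individual concentration–time profiles and reported as means.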

Cynomolgus monkey = assay: Toxicity in cynomolgus monkey assessed as whitish vomiting at 6 to 20 mg/kg, po; format: organism-based, Macaca fascicularis; settings: in vivo
Mus musculus [19] = assay: In vivo inhibition of P38 MAPKalpha in BALB/c mouse assessed as decrease in LPS/GalN-stimulated TNFalpha level in plasma at 3 mg/kg, po administered via gavage pretreated for 1 hr followed by LPS/GalN addition measured after 1.5 hrs relative to control; format: functional
How it was run: (§3)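 Male BALB/c mice, n = 6/group, given 3, 10 or 30 mg/kg orally by gavage 1 h before i.p. D-GalN (500 mg/kg) plus LPS (1.5 μg/kg). Blood was taken by cardiac puncture and plasma TNFα measured against a vehicle-only control.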

[20] = target: Mitogen-activated protein kinase 10 (Homo sapiens) (UniProt P53779); assay: Inhibition of JNK3 (unknown origin) at 10 uM relative to control
[21] = Cmax in Beagle dog at 40 mg/kg, po by LC-MS/MS analysis; format: ADME, organism-based, Canis lupus familiaris; design: dose 40 mg/kg, route oral; settings: in vivo; how it was run: as §1
Rattus norvegicus [22] = assay: Antiarthritic activity in Lewis rat assessed as decrease in collagen-induced arthritic score at 50 mg/kg, po qd administered for 10 days; format: functional, organism-based
How it was run: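 Collagen-induced arthritis in male Lewis rats (5–6 per group). Groups received vehicle, dexamethasone 1 mg/kg, test item 50 mg/kg once daily, or 25 mg/kg twice daily for 10 days. Body weight, arthritic score and paw volume were monitored, and serum COMP was measured at the end.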

Rattus norvegicus [23] = assay: Toxicity in Sprague-Dawley rat assessed as increase in hunched posture at 150 mg/kg, po administered via gavage for daily 28 days followed by 2 weeks off without dosing; format: organism-based; settings: in vivo
Mus musculus [24] = assay: In vivo inhibition of P38 MAPKalpha in BALB/c mouse assessed as decrease in LPS/GalN-stimulated TNFalpha level in plasma at 10 mg/kg, po administered via gavage pretreated for 1 hr followed by LPS/GalN addition measured after 1.5 hrs relative to control; format: functional; how it was run: as §3

T1 sequence (Q16539 whole entry, canonical isoform): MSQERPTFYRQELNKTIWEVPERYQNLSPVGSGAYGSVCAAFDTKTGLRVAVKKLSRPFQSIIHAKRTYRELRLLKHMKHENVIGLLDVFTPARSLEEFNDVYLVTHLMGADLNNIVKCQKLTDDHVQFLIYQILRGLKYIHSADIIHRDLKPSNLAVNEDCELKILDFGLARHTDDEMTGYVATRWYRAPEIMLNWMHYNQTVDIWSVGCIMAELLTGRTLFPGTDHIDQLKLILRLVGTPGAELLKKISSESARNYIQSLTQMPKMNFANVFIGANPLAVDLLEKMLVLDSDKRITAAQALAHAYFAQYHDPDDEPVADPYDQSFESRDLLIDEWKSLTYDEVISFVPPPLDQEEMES
Chain of Mitogen-activated protein kinase 10 (Homo sapiens) (P53779 whole entry): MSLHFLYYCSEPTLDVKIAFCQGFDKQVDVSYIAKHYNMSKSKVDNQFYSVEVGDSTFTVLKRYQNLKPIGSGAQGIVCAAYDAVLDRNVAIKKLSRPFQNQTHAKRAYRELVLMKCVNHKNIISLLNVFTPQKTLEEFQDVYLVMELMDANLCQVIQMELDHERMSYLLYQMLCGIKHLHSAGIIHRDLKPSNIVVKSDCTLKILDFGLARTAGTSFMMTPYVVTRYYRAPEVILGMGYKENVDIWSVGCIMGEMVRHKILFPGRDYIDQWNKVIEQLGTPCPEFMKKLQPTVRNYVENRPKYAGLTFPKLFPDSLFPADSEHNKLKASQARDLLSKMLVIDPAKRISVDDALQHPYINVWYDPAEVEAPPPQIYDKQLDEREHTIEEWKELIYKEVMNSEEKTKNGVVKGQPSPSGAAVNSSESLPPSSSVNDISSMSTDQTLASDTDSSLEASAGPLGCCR
Chain of Receptor-interacting serine/threonine-protein kinase 2 (Homo sapiens) (O43353 whole entry): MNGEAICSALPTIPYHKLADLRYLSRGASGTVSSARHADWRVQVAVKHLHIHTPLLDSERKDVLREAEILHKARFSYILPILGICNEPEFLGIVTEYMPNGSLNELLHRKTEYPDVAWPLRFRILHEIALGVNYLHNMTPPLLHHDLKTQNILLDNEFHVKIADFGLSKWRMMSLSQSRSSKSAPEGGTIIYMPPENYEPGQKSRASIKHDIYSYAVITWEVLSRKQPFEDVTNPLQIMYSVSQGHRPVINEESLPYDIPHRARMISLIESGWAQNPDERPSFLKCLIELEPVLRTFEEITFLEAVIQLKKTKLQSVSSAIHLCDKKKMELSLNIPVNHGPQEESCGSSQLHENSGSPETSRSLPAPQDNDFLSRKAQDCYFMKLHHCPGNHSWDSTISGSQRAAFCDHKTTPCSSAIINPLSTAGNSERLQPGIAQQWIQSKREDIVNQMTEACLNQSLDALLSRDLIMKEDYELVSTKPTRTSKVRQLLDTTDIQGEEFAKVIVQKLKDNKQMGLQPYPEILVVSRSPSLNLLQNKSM
Chain of Mitogen-activated protein kinase 1 (Homo sapiens) (P28482 whole entry): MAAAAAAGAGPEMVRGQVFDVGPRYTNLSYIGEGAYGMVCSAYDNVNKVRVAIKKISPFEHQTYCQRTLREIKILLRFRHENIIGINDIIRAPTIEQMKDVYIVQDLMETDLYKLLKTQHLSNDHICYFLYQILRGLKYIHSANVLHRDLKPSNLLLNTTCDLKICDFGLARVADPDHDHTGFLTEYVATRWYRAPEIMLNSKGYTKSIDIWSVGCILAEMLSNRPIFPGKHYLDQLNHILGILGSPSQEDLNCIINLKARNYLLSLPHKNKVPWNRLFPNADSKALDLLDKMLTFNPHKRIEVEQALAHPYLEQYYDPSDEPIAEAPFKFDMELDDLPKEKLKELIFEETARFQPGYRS
Chain of Casein kinase I isoform delta (Homo sapiens) (P48730 whole entry, looked up, canonical isoform): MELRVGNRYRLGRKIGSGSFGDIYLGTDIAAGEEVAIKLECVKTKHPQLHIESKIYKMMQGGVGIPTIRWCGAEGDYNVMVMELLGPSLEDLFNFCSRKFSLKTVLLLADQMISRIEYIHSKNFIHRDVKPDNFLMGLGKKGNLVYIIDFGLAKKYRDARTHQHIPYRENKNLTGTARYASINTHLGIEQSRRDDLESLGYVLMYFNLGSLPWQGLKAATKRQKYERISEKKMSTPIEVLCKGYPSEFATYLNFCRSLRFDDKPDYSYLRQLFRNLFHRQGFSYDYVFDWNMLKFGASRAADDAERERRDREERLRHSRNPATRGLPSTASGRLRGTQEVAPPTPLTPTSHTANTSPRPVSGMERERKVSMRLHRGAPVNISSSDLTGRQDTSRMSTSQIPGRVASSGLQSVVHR
Chain of Mitogen-activated protein kinase 11 (Homo sapiens) (Q15759 whole entry): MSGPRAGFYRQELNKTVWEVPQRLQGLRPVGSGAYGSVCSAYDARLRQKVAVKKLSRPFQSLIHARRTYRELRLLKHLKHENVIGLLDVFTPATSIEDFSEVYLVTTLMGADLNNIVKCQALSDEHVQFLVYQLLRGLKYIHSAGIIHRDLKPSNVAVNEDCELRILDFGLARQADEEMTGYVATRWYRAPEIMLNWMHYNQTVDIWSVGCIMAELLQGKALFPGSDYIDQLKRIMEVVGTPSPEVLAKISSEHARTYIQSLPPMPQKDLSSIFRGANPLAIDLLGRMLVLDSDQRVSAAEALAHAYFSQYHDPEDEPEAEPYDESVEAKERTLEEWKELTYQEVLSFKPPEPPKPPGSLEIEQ

- inhibition [1]: inactive
- inhibition [2]: inactive
- AUCt (Canis familiaris): 86.5 µM·h
- inhibition [3]: inactive
- inhibition [4]: 88%
Structure (SMILES): Cn1c([S+](C)[O-])nc(-c2ccc(F)cc2)c1-c1ccnc(N)c1 (stereo not drawn)

Structure (SMILES): CC(=O)Nc1cc(-c2c(-c3ccc(F)cc3)nc([S+](C)[O-])n2C)ccn1 (stereo not drawn)
- Activity (Rattus norvegicus [5]): Toxic
- Activity (Rattus norvegicus [6]): Toxic
- half-life [7]: 4.8 h
- Tmax [8]: 2 h
- Drug metabolism [9]: Metabolite_Detected
- half-life [10]: 1.8 h
- Drug metabolism (Liver): Metabolite_Detected
- inhibition (Homo sapiens [11]): 54%
- inhibition (Rattus norvegicus [12]): Active
- inhibition [13]: inactive
- Activity (Homo sapiens [14]): Non-Toxic
- Activity (Escherichia coli): Non-Toxic
- Activity (Mus musculus [15]): Active
- inhibition [16]: 33%
- AUC(0-inf) [17]: 120 µM·h
- AUC (Homo sapiens [18]): 6.1022 µM·h
- Activity (Cynomolgus monkey): Toxic
- inhibition in vivo at 3 mg/kg (Mus musculus [19]): 82%
- inhibition [20]: 76%
- Cmax [21]: 15.6 µM
- Activity (Rattus norvegicus [22]): Active
- Activity (Rattus norvegicus [23]): Toxic
- inhibition in vivo at 10 mg/kg (Mus musculus [24]): 84%
